Active and inactive are the calls of the source. The rule behind the calls is not given here.
How the values were obtained:
[1] = molecular target: T1, Glucocorticoid receptor (Homo sapiens) (UniProt P04150); experiment: (§1) Antagonist activity at GR in human OVCAR5 assessed as reduction in dexamethasone-induced FKBP5 gene expression incubated for 24 hrs by RT-qPCR method
T1 sequence (whole entry): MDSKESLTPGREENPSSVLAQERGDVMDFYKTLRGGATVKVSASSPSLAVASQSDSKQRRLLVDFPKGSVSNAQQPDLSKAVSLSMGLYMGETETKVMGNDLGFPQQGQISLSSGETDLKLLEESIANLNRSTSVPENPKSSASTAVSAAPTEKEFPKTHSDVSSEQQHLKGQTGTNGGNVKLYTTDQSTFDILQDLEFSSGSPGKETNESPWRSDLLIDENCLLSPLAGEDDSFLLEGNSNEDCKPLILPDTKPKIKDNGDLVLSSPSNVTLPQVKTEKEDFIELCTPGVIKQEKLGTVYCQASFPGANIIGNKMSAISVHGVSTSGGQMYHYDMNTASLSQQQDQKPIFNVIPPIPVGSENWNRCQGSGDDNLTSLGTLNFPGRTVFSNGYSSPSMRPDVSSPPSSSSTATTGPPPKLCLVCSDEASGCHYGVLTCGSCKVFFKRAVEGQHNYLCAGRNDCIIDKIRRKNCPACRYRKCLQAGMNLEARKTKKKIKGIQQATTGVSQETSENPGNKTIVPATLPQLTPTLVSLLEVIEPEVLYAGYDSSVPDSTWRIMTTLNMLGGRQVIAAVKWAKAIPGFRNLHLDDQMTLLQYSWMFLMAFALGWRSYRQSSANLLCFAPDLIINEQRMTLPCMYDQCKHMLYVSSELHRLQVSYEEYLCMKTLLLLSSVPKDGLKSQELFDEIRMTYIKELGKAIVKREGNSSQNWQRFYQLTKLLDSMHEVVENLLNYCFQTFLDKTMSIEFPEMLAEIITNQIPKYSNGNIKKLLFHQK

Glucocorticoid receptor [2] = molecular target: T2, Glucocorticoid receptor (Homo sapiens, UniProt P04150); experiment: as §1
T2 sequence (P04150 whole entry): T1 sequence (whole entry)

Androgen receptor [3] = molecular target: T3, Androgen receptor (Homo sapiens, UniProt P10275); experiment: Agonist activity at AR in human LNAR cells assessed as increase in TMPRSS2 gene expression at 100 nM incubated for 24 hrs by RT-qPCR method; format: cell-based; settings: 0.1 µM
T3 sequence (P10275 whole entry): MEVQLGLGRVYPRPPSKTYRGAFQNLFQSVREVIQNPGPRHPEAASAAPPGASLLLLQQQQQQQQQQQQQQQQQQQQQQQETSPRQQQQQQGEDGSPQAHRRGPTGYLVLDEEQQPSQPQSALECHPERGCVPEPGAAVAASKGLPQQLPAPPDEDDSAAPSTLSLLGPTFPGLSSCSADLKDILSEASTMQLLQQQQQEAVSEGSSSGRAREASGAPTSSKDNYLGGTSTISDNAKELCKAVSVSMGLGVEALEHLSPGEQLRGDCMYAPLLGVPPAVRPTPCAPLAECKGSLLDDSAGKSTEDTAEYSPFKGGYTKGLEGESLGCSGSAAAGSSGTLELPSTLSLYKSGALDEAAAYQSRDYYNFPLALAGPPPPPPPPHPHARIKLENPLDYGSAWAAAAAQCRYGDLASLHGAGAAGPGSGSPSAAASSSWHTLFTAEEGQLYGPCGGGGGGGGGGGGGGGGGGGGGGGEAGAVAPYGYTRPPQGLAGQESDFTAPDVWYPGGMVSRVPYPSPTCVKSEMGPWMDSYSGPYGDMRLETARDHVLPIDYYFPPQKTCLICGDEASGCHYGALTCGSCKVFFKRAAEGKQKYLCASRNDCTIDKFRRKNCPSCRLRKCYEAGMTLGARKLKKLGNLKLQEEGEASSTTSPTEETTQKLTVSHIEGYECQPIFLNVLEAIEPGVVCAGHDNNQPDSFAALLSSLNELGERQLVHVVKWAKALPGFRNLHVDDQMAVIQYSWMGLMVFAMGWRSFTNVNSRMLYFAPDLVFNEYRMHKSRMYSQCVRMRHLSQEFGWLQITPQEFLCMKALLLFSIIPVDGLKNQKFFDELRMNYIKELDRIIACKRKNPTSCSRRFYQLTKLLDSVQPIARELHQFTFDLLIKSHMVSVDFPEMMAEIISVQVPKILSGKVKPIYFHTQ

[4] = Volume of distribution at steady state in mouse at 0.5 mg/kg, iv; format: ADME, organism-based; settings: in vivo, read-out: Vdss
Androgen receptor [5] = molecular target: T3, Androgen receptor; experiment: Agonist activity at AR in human MDA-MB-453 cells assessed as increase in […] gene expression at 111 to 333 nM incubated for 24 hrs by RT-qPCR method; format: cell-based; settings: mda-mb-453, 24 h, 0.333 µM
Glucocorticoid receptor [6] = molecular target: T2, Glucocorticoid receptor; experiment: Antagonist activity at GR in human OVCAR5 assessed as reduction in dexamethasone-induced GILZ gene expression incubated for 24 hrs by RT-qPCR method
androgen receptor (AR) = molecular target: T4, androgen receptor (AR) (Homo sapiens, UniProt P10275); experiment: Agonist activity at AR (unknown origin) expressed in human LNCaP cells incubated for 20 hrs by luciferase reporter gene assay relative to mifepristone; format: cell-based; settings: human LNCaP cells expressing AR
T4 sequence (P10275 whole entry): T3 sequence (P10275 whole entry)

[7] = AUC in rat at 5 mg/kg, po; format: ADME, organism-based; settings: in vivo
OVCAR-5 = experiment: Potentiation of gemcitabine-induced antitumor activity against human OVCAR5 cells xenografted in chronic cortisol treated nude mouse assessed as reduction in tumor volume at 75 mg/kg, po BID dosed via gavage co-treated with gencitabine at 100 mg/kg dosed every 3 days for 4 doses; format: functional, organism-based
How it was run: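 Cortisol given in drinking water at 100 mg/L before tumor implantation and throughout the study. Mice bearing established OVCAR5 xenografts, n = 10 per group. Gemcitabine 100 mg/kg and carboplatin 60 mg/kg given every 3 days for 4 doses. Antagonist given at 75 mg/kg twice daily by oral gavage for the whole study. Tumor volume tracked, mean ± SEM, with significance assessed on day 21.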

Androgen receptor [8] = molecular target: T3, Androgen receptor; experiment: Agonist activity at AR in human MDA-MB-453 cells assessed as increase in SEC14L2 gene expression at 111 to 333 nM incubated for 24 hrs by RT-qPCR method; format: cell-based; settings: mda-mb-453, 24 h, 0.333 µM
[9] = Clearance in rat at 0.5 mg/kg, iv; format: ADME, organism-based; settings: in vivo

CC(C)N(C)c1ccc([C@H]2C[C@@]3(C)[C@@H](CC[C@@]3(O)C#CC(C)(C)C)[C@@H]3CCC4=CC(=O)CC[C@@H]4[C@H]32)cc1
inhibition [1]: Dose-dependent effect | IC50 (Glucocorticoid receptor [2]): 17.2 nM | Activity (Androgen receptor [3]): Not Active | Vd [4]: 5.01 L/kg | Activity (Androgen receptor [5]): Not Active | IC50 (Glucocorticoid receptor [6]): 21.2 nM | Emax at 20 h (androgen receptor (AR)): 11% | AUC [7]: 635 ng·h/mL | Activity (OVCAR-5): Active | Activity (Androgen receptor [8]): Not Active | clearance [9]: 31.7 mL/min/kg

Reference: ChEMBL document CHEMBL4145686, “Discovery of a Potent and Selective Steroidal Glucocorticoid Receptor Antagonist (ORIC-101)” (J Med Chem, 2018)
